Measured values as given in article PMC4076525 (The Journal of General Physiology, 2014).

Tests used:
[1] = Extent of FeEnt-induced quenching of FM fluorescence in live cells; type: cell-based, Escherichia coli; details: 10 nM FeEnt, 2.5 × 10^7 cells/ml, FM-labeled mutants
Outline: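 Hosts were tonB+ ΔfepA or ΔtonB ΔfepA E. coli expressing plasmid-borne Cys-substituted FepA, grown in iron-deficient MOPS medium to late log. 10^10 cells were labeled with 5 µM fluorescein-5-maleimide in 50 mM Na2HPO4, 0.9% NaCl, pH 6.5, for 5 min at 37°C. Labeling was quenched with β-mercaptoethanol, and cells were resuspended in PBS with 0.4% glucose. FeEnt was added to 2.5 × 10^7 cells in 3 ml, stirred at 2°C, with emission read at 520 nm.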

59FeEnt transport = type: cell-based, Escherichia coli; details: for Vmax fold lower after fluoresceination: 59FeEnt uptake; for Transport rate relative to wild-type FepA: FM-modified, TonB-dependent uptake
Outline: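 Cultures were grown in LB with antibiotics, then in iron-deficient MOPS medium to 10^9 cells/ml. Cells were assayed before and after labeling with 5 µM fluorescein-5-maleimide (pH 6.5 phosphate/NaCl buffer, 5 min, 37°C, β-mercaptoethanol stop). Uptake was measured in MOPS medium with 0.4% glucose at 37°C in 10-ml volumes. KM and Vmax came from an enzyme-kinetics equation fit per sample.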

B1: S275C: E. coli FepA with Cys substitution at S275, surface loop 3 (protein, UniProt P05825 23-746, looked up, variant S275C)
Ferrienterobactin receptor: QEPTDTPVSHDDTIVVTAAEQNLQAPGVSTITADEIRKNPVARDVSKIIRTMPGVNLTGNSTSGQRGNNRQIDIRGMGPENTLILIDGKPVSSRNSVRQGWRGERDTRGDTSWVPPEMIERIEVLRGPAAARYGNGAAGGVVNIITKKGSGEWHGSWDAYFNAPEHKEEGATKRTNFSLTGPLGDEFSFRLYGNLDKTQADAWDINQGHQSARAGTYATTLPAGREGVINKDINGVVRWDFAPLQSLELEAGYSRQGNLYAGDTQNTNSDSYTRCKYGDETNRLYRQNYALTWNGGWDNGVTTSNWVQYEHTRNSRIPEGLAGGTEGKFNEKATQDFVDIDLDDVMLHSEVNLPIDFLVNQTLTLGTEWNQQRMKDLSSNTQALTGTNTGGAIDGVSTTDRSPYSKAEIFSLFAENNMELTDSTIVTPGLRFDHHSIVGNNWSPALNISQGLGDDFTLKMGIARAYKAPSLYQTNPNYILYSKGQGCYASAGGCYLQGNDDLKAETSINKEIGLEFKRDGWLAGVTWFRNDYRNKIEAGYVAVGQNAVGTDLYQWDNVPKAVVEGLEGSLNVPVSETVMWTNNITYMLKSENKTTGDRLSIIPEYTLNSTLSWQAREDLSMQTTFTWYGKQQPKKYNYKGQPAVGPETKEISPYSIVGLSATWDVTKNVSLTGGVDNLFDKRLWRAGNAQTTGDLAGANYIAGAGAYTYNEPGRTWYMSVNTHF
Quenching of FM emissions by FeEnt binding [1]: unaffected by FeEnt

B2: T550C-FM: FepA T550C labeled with fluorescein-5-maleimide (FM) (conjugate, UniProt P05825 23-746, looked up, variant T550C)
Ferrienterobactin receptor: QEPTDTPVSHDDTIVVTAAEQNLQAPGVSTITADEIRKNPVARDVSKIIRTMPGVNLTGNSTSGQRGNNRQIDIRGMGPENTLILIDGKPVSSRNSVRQGWRGERDTRGDTSWVPPEMIERIEVLRGPAAARYGNGAAGGVVNIITKKGSGEWHGSWDAYFNAPEHKEEGATKRTNFSLTGPLGDEFSFRLYGNLDKTQADAWDINQGHQSARAGTYATTLPAGREGVINKDINGVVRWDFAPLQSLELEAGYSRQGNLYAGDTQNTNSDSYTRSKYGDETNRLYRQNYALTWNGGWDNGVTTSNWVQYEHTRNSRIPEGLAGGTEGKFNEKATQDFVDIDLDDVMLHSEVNLPIDFLVNQTLTLGTEWNQQRMKDLSSNTQALTGTNTGGAIDGVSTTDRSPYSKAEIFSLFAENNMELTDSTIVTPGLRFDHHSIVGNNWSPALNISQGLGDDFTLKMGIARAYKAPSLYQTNPNYILYSKGQGCYASAGGCYLQGNDDLKAETSINKEIGLEFKRDGWLAGVTWFRNDYRNKIEAGYVAVGQNAVGCDLYQWDNVPKAVVEGLEGSLNVPVSETVMWTNNITYMLKSENKTTGDRLSIIPEYTLNSTLSWQAREDLSMQTTFTWYGKQQPKKYNYKGQPAVGPETKEISPYSIVGLSATWDVTKNVSLTGGVDNLFDKRLWRAGNAQTTGDLAGANYIAGAGAYTYNEPGRTWYMSVNTHF
modifications: fluorescein-5-maleimide label
Vmax fold lower after fluoresceination (59FeEnt transport): 3–10 fold

B3: fepA+: wild-type E. coli FepA, outer membrane ferric enterobactin transporter, expressed from pHSG575 plasmid (protein, UniProt P05825 23-746, looked up)
Ferrienterobactin receptor: QEPTDTPVSHDDTIVVTAAEQNLQAPGVSTITADEIRKNPVARDVSKIIRTMPGVNLTGNSTSGQRGNNRQIDIRGMGPENTLILIDGKPVSSRNSVRQGWRGERDTRGDTSWVPPEMIERIEVLRGPAAARYGNGAAGGVVNIITKKGSGEWHGSWDAYFNAPEHKEEGATKRTNFSLTGPLGDEFSFRLYGNLDKTQADAWDINQGHQSARAGTYATTLPAGREGVINKDINGVVRWDFAPLQSLELEAGYSRQGNLYAGDTQNTNSDSYTRSKYGDETNRLYRQNYALTWNGGWDNGVTTSNWVQYEHTRNSRIPEGLAGGTEGKFNEKATQDFVDIDLDDVMLHSEVNLPIDFLVNQTLTLGTEWNQQRMKDLSSNTQALTGTNTGGAIDGVSTTDRSPYSKAEIFSLFAENNMELTDSTIVTPGLRFDHHSIVGNNWSPALNISQGLGDDFTLKMGIARAYKAPSLYQTNPNYILYSKGQGCYASAGGCYLQGNDDLKAETSINKEIGLEFKRDGWLAGVTWFRNDYRNKIEAGYVAVGQNAVGTDLYQWDNVPKAVVEGLEGSLNVPVSETVMWTNNITYMLKSENKTTGDRLSIIPEYTLNSTLSWQAREDLSMQTTFTWYGKQQPKKYNYKGQPAVGPETKEISPYSIVGLSATWDVTKNVSLTGGVDNLFDKRLWRAGNAQTTGDLAGANYIAGAGAYTYNEPGRTWYMSVNTHF
Transport <FM Vmax (59FeEnt transport; 59FeEnt, 37°C, before modification with FM, listed as wild-type FepA): ~100 pMol/min/10^9 cells

B4: A698C-FM: FepA A698C labeled with fluorescein-5-maleimide (FM) (conjugate, UniProt P05825 23-746, looked up, variant A698C)
Ferrienterobactin receptor: QEPTDTPVSHDDTIVVTAAEQNLQAPGVSTITADEIRKNPVARDVSKIIRTMPGVNLTGNSTSGQRGNNRQIDIRGMGPENTLILIDGKPVSSRNSVRQGWRGERDTRGDTSWVPPEMIERIEVLRGPAAARYGNGAAGGVVNIITKKGSGEWHGSWDAYFNAPEHKEEGATKRTNFSLTGPLGDEFSFRLYGNLDKTQADAWDINQGHQSARAGTYATTLPAGREGVINKDINGVVRWDFAPLQSLELEAGYSRQGNLYAGDTQNTNSDSYTRSKYGDETNRLYRQNYALTWNGGWDNGVTTSNWVQYEHTRNSRIPEGLAGGTEGKFNEKATQDFVDIDLDDVMLHSEVNLPIDFLVNQTLTLGTEWNQQRMKDLSSNTQALTGTNTGGAIDGVSTTDRSPYSKAEIFSLFAENNMELTDSTIVTPGLRFDHHSIVGNNWSPALNISQGLGDDFTLKMGIARAYKAPSLYQTNPNYILYSKGQGCYASAGGCYLQGNDDLKAETSINKEIGLEFKRDGWLAGVTWFRNDYRNKIEAGYVAVGQNAVGTDLYQWDNVPKAVVEGLEGSLNVPVSETVMWTNNITYMLKSENKTTGDRLSIIPEYTLNSTLSWQAREDLSMQTTFTWYGKQQPKKYNYKGQPAVGPETKEISPYSIVGLSATWDVTKNVSLTGGVDNLFDKRLWRAGNAQTTGDLAGCNYIAGAGAYTYNEPGRTWYMSVNTHF
modifications: fluorescein-5-maleimide label
Transport rate relative to wild-type FepA (59FeEnt transport): 90%

B5: S271C-FM (conjugate, UniProt P05825 23-746, looked up, variant S271C)
Ferrienterobactin receptor: QEPTDTPVSHDDTIVVTAAEQNLQAPGVSTITADEIRKNPVARDVSKIIRTMPGVNLTGNSTSGQRGNNRQIDIRGMGPENTLILIDGKPVSSRNSVRQGWRGERDTRGDTSWVPPEMIERIEVLRGPAAARYGNGAAGGVVNIITKKGSGEWHGSWDAYFNAPEHKEEGATKRTNFSLTGPLGDEFSFRLYGNLDKTQADAWDINQGHQSARAGTYATTLPAGREGVINKDINGVVRWDFAPLQSLELEAGYSRQGNLYAGDTQNTNSDCYTRSKYGDETNRLYRQNYALTWNGGWDNGVTTSNWVQYEHTRNSRIPEGLAGGTEGKFNEKATQDFVDIDLDDVMLHSEVNLPIDFLVNQTLTLGTEWNQQRMKDLSSNTQALTGTNTGGAIDGVSTTDRSPYSKAEIFSLFAENNMELTDSTIVTPGLRFDHHSIVGNNWSPALNISQGLGDDFTLKMGIARAYKAPSLYQTNPNYILYSKGQGCYASAGGCYLQGNDDLKAETSINKEIGLEFKRDGWLAGVTWFRNDYRNKIEAGYVAVGQNAVGTDLYQWDNVPKAVVEGLEGSLNVPVSETVMWTNNITYMLKSENKTTGDRLSIIPEYTLNSTLSWQAREDLSMQTTFTWYGKQQPKKYNYKGQPAVGPETKEISPYSIVGLSATWDVTKNVSLTGGVDNLFDKRLWRAGNAQTTGDLAGANYIAGAGAYTYNEPGRTWYMSVNTHF
modifications: fluorescein-5-maleimide label
Transport rate relative to wild-type FepA (59FeEnt transport): 65%

B6: A383C-FM: FepA A383C labeled with fluorescein-5-maleimide (FM) (conjugate, UniProt P05825 23-746, looked up, variant A383C)
Ferrienterobactin receptor: QEPTDTPVSHDDTIVVTAAEQNLQAPGVSTITADEIRKNPVARDVSKIIRTMPGVNLTGNSTSGQRGNNRQIDIRGMGPENTLILIDGKPVSSRNSVRQGWRGERDTRGDTSWVPPEMIERIEVLRGPAAARYGNGAAGGVVNIITKKGSGEWHGSWDAYFNAPEHKEEGATKRTNFSLTGPLGDEFSFRLYGNLDKTQADAWDINQGHQSARAGTYATTLPAGREGVINKDINGVVRWDFAPLQSLELEAGYSRQGNLYAGDTQNTNSDSYTRSKYGDETNRLYRQNYALTWNGGWDNGVTTSNWVQYEHTRNSRIPEGLAGGTEGKFNEKATQDFVDIDLDDVMLHSEVNLPIDFLVNQTLTLGTEWNQQRMKDLSSNTQCLTGTNTGGAIDGVSTTDRSPYSKAEIFSLFAENNMELTDSTIVTPGLRFDHHSIVGNNWSPALNISQGLGDDFTLKMGIARAYKAPSLYQTNPNYILYSKGQGCYASAGGCYLQGNDDLKAETSINKEIGLEFKRDGWLAGVTWFRNDYRNKIEAGYVAVGQNAVGTDLYQWDNVPKAVVEGLEGSLNVPVSETVMWTNNITYMLKSENKTTGDRLSIIPEYTLNSTLSWQAREDLSMQTTFTWYGKQQPKKYNYKGQPAVGPETKEISPYSIVGLSATWDVTKNVSLTGGVDNLFDKRLWRAGNAQTTGDLAGANYIAGAGAYTYNEPGRTWYMSVNTHF
modifications: fluorescein-5-maleimide label
Vmax fold lower after fluoresceination (59FeEnt transport): 3–10 fold

B7: A322C (protein, UniProt P05825 23-746, looked up, variant A322C)
Ferrienterobactin receptor: QEPTDTPVSHDDTIVVTAAEQNLQAPGVSTITADEIRKNPVARDVSKIIRTMPGVNLTGNSTSGQRGNNRQIDIRGMGPENTLILIDGKPVSSRNSVRQGWRGERDTRGDTSWVPPEMIERIEVLRGPAAARYGNGAAGGVVNIITKKGSGEWHGSWDAYFNAPEHKEEGATKRTNFSLTGPLGDEFSFRLYGNLDKTQADAWDINQGHQSARAGTYATTLPAGREGVINKDINGVVRWDFAPLQSLELEAGYSRQGNLYAGDTQNTNSDSYTRSKYGDETNRLYRQNYALTWNGGWDNGVTTSNWVQYEHTRNSRIPEGLCGGTEGKFNEKATQDFVDIDLDDVMLHSEVNLPIDFLVNQTLTLGTEWNQQRMKDLSSNTQALTGTNTGGAIDGVSTTDRSPYSKAEIFSLFAENNMELTDSTIVTPGLRFDHHSIVGNNWSPALNISQGLGDDFTLKMGIARAYKAPSLYQTNPNYILYSKGQGCYASAGGCYLQGNDDLKAETSINKEIGLEFKRDGWLAGVTWFRNDYRNKIEAGYVAVGQNAVGTDLYQWDNVPKAVVEGLEGSLNVPVSETVMWTNNITYMLKSENKTTGDRLSIIPEYTLNSTLSWQAREDLSMQTTFTWYGKQQPKKYNYKGQPAVGPETKEISPYSIVGLSATWDVTKNVSLTGGVDNLFDKRLWRAGNAQTTGDLAGANYIAGAGAYTYNEPGRTWYMSVNTHF
59FeEnt transport rate compared with wild-type FepA (59FeEnt transport; before fluoresceination): about half that rate
